Here are results for six compounds from article PMC7953034 (Journal of Pesticide Science, 2021).

Molecules are shown by their SMILES. Where two headings read alike, the source gives them in different places.

Usually IC50 stands for the concentration needed to halve the response being measured. The low end stands for inhibition by little substance, the high end for a need for much substance.

In experiment [1] the target is T1, DmNobo (Drosophila melanogaster, UniProt Q7JYX0). The settings on record: crystal structure PDB ID: 6KEP; cited from earlier work.
Experiment [2] has as its target T1, DmNobo. Kind of experiment: GST activity inhibition assay. Format: biochemical. The procedure, abridged:
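Recombinant DmNobo from E. coli was used. Test compounds were serially diluted two-fold in DMSO (stock series from 2.5 mM down), then premixed with enzyme and GSH before 3,4-DNADCF was added. The final mix was 100 mM sodium phosphate pH 6.5, 25 ng·mL⁻¹ DmNobo, 1 mM GSH, 0.005% Tween 20 and 1 µM substrate. Fluorescence of the conjugate (ex 485/em 538 nm) was read every 30 s for 3 min. Relative activity was activity with/without compound; IC50 was taken from duplicate assays, with SD.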

Experiment [3] deals with T1, DmNobo. Description: Crystal structures of DmNobo complexed with inhibitors. The settings on record: for # of bound molecules in the H-site: crystal structure of DmNobo complex; for Conformational change of Phe39: apo vs compound-bound; for GSH requirement for binding: crystals soaked with or without GSH; for GS-conjugation: observed in crystal structure with GSH. The procedure, abridged:
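DmNobo was expressed in E. coli BL21(DE3) from a pCold III construct and purified by GSH affinity and size-exclusion chromatography. Crystals were grown over 34% (v/v) PPG400, 80 mM Bis-Tris pH 6.4. They were soaked 2 days in 42.5% PPG400, 100 mM Bis-Tris pH 6.4 with 30 mM test compound, ±10 mM GSH, then flash-frozen. Synchrotron data were phased by molecular replacement using apo DmNobo. Contacts were defined as ≤4.0 Å.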

T1 sequence (Q7JYX0 whole entry): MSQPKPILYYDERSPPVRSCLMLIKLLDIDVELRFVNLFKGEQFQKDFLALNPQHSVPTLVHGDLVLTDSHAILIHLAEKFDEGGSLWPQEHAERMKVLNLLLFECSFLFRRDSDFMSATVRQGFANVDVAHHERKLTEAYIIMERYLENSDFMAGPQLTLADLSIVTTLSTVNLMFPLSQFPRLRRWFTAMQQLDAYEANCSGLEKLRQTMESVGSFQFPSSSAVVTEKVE

Consider `C[C@]12CC[C@@H]3c4ccc(O)cc4CC[C@H]3[C@@H]1CC[C@@H]2O` [17β-Estradiol, 17β-estradiol], for which the “# of bound molecules in the H-site” value on DmNobo [1] is 1.
`COc1cccc(C2=NC(C)(C)NC(c3cc(Br)ccc3O)C2)c1` (stereo not drawn) [TDP011, 4-bromo-2-[4-(3-methoxyphenyl)-2,2-dimethyl-5,6-dihydro-1H-pyrimidin-6-yl]phenol] yielded an IC50 against DmNobo [2] of 6.72 ± 1.48 µM. At DmNobo [3], the “# of bound molecules in the H-site” value came to 1; the “GSH requirement for binding” value was “GSH-dependent and YES”; the GS-conjugation entry was “YES”. For the same compound, the “Conformational change of Phe39” value at DmNobo [3] (crystal structure) is “YES”.
With `O=C1CS(=O)(=O)N(Cc2ccc(F)cc2)c2ccsc21` [TDP012, 1-(4-fluorobenzyl)-1H-thieno[3,2-c][1,2]thiazin-4(3H)-one 2,2-dioxide], half-maximal inhibition at DmNobo [2] (IC50) required 3.1 ± 0.77 µM. Besides, on DmNobo [3], the “# of bound molecules in the H-site” value is given as 1; the “GSH requirement for binding” value was “GSH-dependent and YES”; the GS-conjugation result was “YES”. Moreover, at DmNobo [3] (crystal structure), the “Conformational change of Phe39” value is recorded as “YES”.
With `Cc1ccc(C(C)(C)C)cc1S(=O)(=O)Nc1ccccc1C(=O)O` [TDP013, 2-(5-tert-butyl-2-methyl-benzenesulfonylamino)-benzoic acid], inhibition against DmNobo [2] was half-maximal at 8.94 ± 1.65 µM (IC50). Besides, on DmNobo [3] (crystal structure), the “Different conformations of the inhibitor in subunits A and B” value was “YES”; the “Conformational change of Phe39” value is “YES”. The “# of bound molecules in the H-site” value at DmNobo [3] was found to be 1.
In turn, `Nc1ccc(N2CCc3sccc3C2)nc1` [TDP015, 6-(6,7-dihydrothieno[3,2-c]pyridin-5(4H)-yl)-3-pyridinamine] gave an IC50 at DmNobo [2] of 3.32 ± 0.81 µM. For the same compound, at DmNobo [3], the “# of bound molecules in the H-site” value was 2; the “GSH requirement for binding” value is “GSH-dependent and YES”; the GS-conjugation entry is reported as “YES”. On DmNobo [3] (crystal structure), the “Conformational change of Phe39” value is on record as “YES”.
Regarding `CC1(C)CC(=O)CC(=O)C1` [TDP045, 5,5-dimethyl-1,3-cyclohexanedione], the IC50 at DmNobo [2] is above 1000 µM. Also, the “inhibitory activity against DmNobo (in words)” value against DmNobo [2] (GSH-conjugation activity, 3,4-DNADCF) was “did not exhibit a strong inhibitory activity”. At DmNobo [3], the “# of bound molecules in the H-site” value is given as 1 and the GS-conjugation result was “YES”.
